PubChem BioAssay
The source made the active and inactive calls.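 How the source made its calls, unless noted: active means inhibition of the reporter signal at or above 50%; inactive means inhibition below 50%.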

Legend:
[1] = inhibitors of TNFa-induced NFkB p65 translocation, primary screen, imaging, HUVEC, MLSMR starter and 10KST1 sets (AID 438;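 active means inhibition above 20% together with a positive visual image hit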;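 further: compound added about 3h40 before a 20 min TNFalpha stimulation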;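 on inhibition: signal is the nuclear over cytoplasmic p65 intensity ratio per well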); details: HUVEC TNFa-induced p65 nuclear translocation; cell count: measured here: nuclei count (cytotoxicity indicator), at 2.08 µM; inhibition: at 2 µM, stronger effect = higher value, 0% TNFa-plus-vehicle, 100% no-TNFa wells
[2] = inhibitors of mutant huntingtin aggregation, primary screen, imaging, exon1htt(103Q)mCFP cells, high-content imaging (AID 483;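 active means visual image review flags a hit and inhibition of aggregation exceeds 20%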;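 further: compound exposure lasted 3 days before fixation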;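 on nuclei count: percent of the per-plate median nuclei count of sample wells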); details: exon1htt(103Q)mCFP cell line, aggregate imaging, at 2 µM; inhibition of aggregation: stronger effect = higher value; nuclei count: measured here: cell count, toxicity
[3] = inhibitors of E-selectin induction by TNFa, primary screen, imaging, HUVEC, immunofluorescence, MLSMR starter and 10KST1 sets (AID 487;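 active means visually confirmed hit in the image check and inhibition above 20%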;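 on inhibition: signal is fraction of cell area covered by stained E-selectin grains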;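 on nuclei count: 100% = median nuclei count of all wells on the same plate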); details: HUVEC TNFalpha-induced E-selectin immunofluorescence imaging, at 2 µM; inhibition: stronger effect = higher value; nuclei count: measured here: cell number, toxicity
[4] = biological target: Voltage-gated potassium channel subunit beta-2 (Rattus norvegicus) (UniProt P62483); test: KvBeta enzyme negative modulators, primary screen, biochemical, NADPH fluorescence (AID 622;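 active means fluorescence slope higher than the sample average by over 3 SD, cut at about -0.22 in these data, passing the limit was not always enough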;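 further: slope of raw intensity against log time taken from 70 to 1610 s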); details: recombinant KvBeta, 4-cyanobenzaldehyde reduction, at 10 µM, stronger effect = higher value
Voltage-gated potassium channel subunit beta-2 (Rattus norvegicus), sequence (P62483 whole entry, looked up): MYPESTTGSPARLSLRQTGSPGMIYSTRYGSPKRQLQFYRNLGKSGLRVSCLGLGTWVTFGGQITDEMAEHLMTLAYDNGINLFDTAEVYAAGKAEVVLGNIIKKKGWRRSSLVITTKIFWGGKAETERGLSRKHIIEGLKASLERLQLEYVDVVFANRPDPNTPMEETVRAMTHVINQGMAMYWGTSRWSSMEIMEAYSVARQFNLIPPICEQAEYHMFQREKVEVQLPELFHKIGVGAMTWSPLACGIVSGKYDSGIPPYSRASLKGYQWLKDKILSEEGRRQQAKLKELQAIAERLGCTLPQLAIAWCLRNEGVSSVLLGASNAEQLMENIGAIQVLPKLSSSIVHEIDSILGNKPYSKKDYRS

[5] = biological target: Voltage-gated potassium channel subunit beta-2 (Rattus norvegicus) (UniProt P62483); test: KvBeta positive modulators, primary screen, biochemical, NADPH fluorescence (AID 623;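 active means NADPH fluorescence slope more negative than the mean of all samples by about 3 SD, 99.7% confidence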;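 further: fluorescence intensity change per second fitted from 20 to 320 s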); details: Recombinant KvBeta, NADPH fluorescence decrease slope, 10 min; at 10 µM; stronger effect = lower value
[6] = biological target: Muscarinic acetylcholine receptor M4 (Homo sapiens) (UniProt P08173); test: compounds altering M4/GIRK thallium flux, either direction, primary screen, M4 allosteric agonist project, cell-based, HEK293 M4/GIRK, BTC-AM (AID 625;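 active means fluorescence slope after compound addition differing from the mean of all tested samples at 99.7% confidence, mostly higher but some lower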;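 further: thallium influx through GIRK channels coupled to M4 in HEK293 cells with BTC-AM dye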); details: at 10 µM, actives lie on both sides
Muscarinic acetylcholine receptor M4 (Homo sapiens), sequence (P08173 whole entry, looked up): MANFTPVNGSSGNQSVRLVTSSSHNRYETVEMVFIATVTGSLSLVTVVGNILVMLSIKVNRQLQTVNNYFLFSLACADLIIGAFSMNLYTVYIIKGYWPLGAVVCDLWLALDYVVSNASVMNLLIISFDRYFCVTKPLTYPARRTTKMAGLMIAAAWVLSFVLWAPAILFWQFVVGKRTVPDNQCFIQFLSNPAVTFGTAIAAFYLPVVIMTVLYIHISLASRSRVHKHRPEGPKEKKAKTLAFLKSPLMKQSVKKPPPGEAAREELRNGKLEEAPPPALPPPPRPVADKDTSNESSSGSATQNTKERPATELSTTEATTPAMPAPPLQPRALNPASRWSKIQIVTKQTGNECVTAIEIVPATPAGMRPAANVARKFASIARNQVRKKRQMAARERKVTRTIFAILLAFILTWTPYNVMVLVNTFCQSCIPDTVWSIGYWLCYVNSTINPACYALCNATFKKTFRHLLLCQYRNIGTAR
In short: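 Material – HEK293 cells with M4 receptor and GIRK channels · Buffer or medium – pH 7.3 thallium assay buffer · Doses – one dose, 10 µM final · Timing – cells overnight at 37 °C, BTC-AM loading 1 h, reads 2 min total · Measured by – kinetic fluorescence with BTC-AM dye · Controls – carbachol and DMSO controls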

[7] = inhibitors of Sendai virus-induced IRF3 signaling, primary screen, TLR/RLR signaling modifier project, cell-based, Sendai virus stimulus, luciferase, 10K MLSCN set (AID 602276;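 active means inhibition at or above 50% at 10 µM; inactive means inhibition below 50%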;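 further: firefly luciferase from ISG56 promoter only with Renilla not read in this screen; 0% = Sendai virus plus DMSO and 100% = medium plus DMSO without virus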); details: HEK293 RL24 IRF3 luciferase reporter, at 10 µM, stronger effect = higher value
[8] = inhibitors of poly I:C-induced TLR3 signaling, primary screen, cell-based, poly I:C stimulus, luciferase, 10K MLSCN set (AID 602277); details: HEK293-TLR3 RL24 IRF3 luciferase reporter, at 10 µM, stronger effect = higher value

Structure (SMILES)	cell count [1]	inhibition [1]	inhibition of aggregation [2]	nuclei count [2] [%]	inhibition [3]	nuclei count [3] [%]	fluorescence slope [4]	NADPH fluorescence slope [5]	fluorescence slope [6]	inhibition [7]	inhibition [8]
CSc1ccccc1NC(=O)c1noc2c1CCC2	416	2.6% (inactive)	-0.9% (inactive)	109	-55.8% (inactive)	120	-0.593 (inactive)	-8e-06 (inactive)	0.00589 (inactive)	-12.4% (inactive)	-50.3% (inactive)
CCOc1ccccc1C(=O)NCCCn1ccnc1	469	5.5% (inactive)	6.9% (inactive)	96.2	-89.5% (inactive)	121	-0.576 (inactive)	-6.1e-05 (inactive)	0.00757 (inactive)	11.4% (inactive)	8.04% (inactive)
COc1ccc(Br)cc1C(=O)Nc1nnn(C)n1	383	6.7% (inactive)	5.6% (inactive)	102	17% (inactive)	106	-0.51 (inactive)	4.6e-05 (inactive)	0.00661 (inactive)	-19.5% (inactive)	-34.7% (inactive)
NC(=O)C1CCN(CC(=O)N2c3ccccc3CCc3ccccc32)CC1	409	-16.8% (inactive)	-2.8% (inactive)	107	-20.9% (inactive)	154	-0.587 (inactive)	-5.7e-05 (inactive)	0.00441 (inactive)	15.6% (inactive)	23.9% (inactive)
N#Cc1nc(COc2ccccc2)oc1NCCN1CCOCC1	778	1.6% (inactive)	-34.9% (inactive)	96.4	-14.1% (inactive)	102	-0.569 (inactive)	2.2e-05 (inactive)	0.00627 (inactive)	2.21% (inactive)	2.82% (inactive)
Cc1ccc(CS(=O)(=O)CCC(=O)NCC2CCCO2)cc1 (stereo not drawn)	470	7% (inactive)	1.1% (inactive)	99.3	-191% (inactive)	121	-0.31 (inactive)	-4.6e-05 (inactive)	0.00623 (inactive)	6.62% (inactive)	8.68% (inactive)
COc1ccccc1CN(Cc1nc2ccccc2c(=O)[nH]1)C(=O)Nc1ccccc1	733	-6.8% (inactive)	16.9% (inactive)	87.7	-68.2% (inactive)	134	-0.49 (inactive)	-4.8e-05 (inactive)	0.0059 (inactive)	3.14% (inactive)	12.2% (inactive)
Cc1ccc(N2CC(C(=O)Nc3nnc(C)s3)CC2=O)cc1 (stereo not drawn)	622	0% (inactive)	-10.8% (inactive)	95.6	21.8% (inactive)	103	-0.542 (inactive)	-3e-05 (inactive)	0.00498 (inactive)	18.6% (inactive)	14.5% (inactive)
O=C(CN1C(=O)c2cccc3cccc1c23)N1CCN(c2ccccc2)CC1	512	-50% (inactive)	2.8% (inactive)	108	-27.9% (inactive)	101	-0.127 (inactive)	-6.1e-06 (inactive)	0.00738 (inactive)	-2.31% (inactive)	2.78% (inactive)
Cc1nnc2sc(-c3cccc(NC(=O)c4cccnc4)c3)nn12	295	-6% (inactive)	5% (inactive)	89.2	-54% (inactive)	108	-0.346 (inactive)	1.1e-05 (inactive)	0.006 (inactive)	-21% (inactive)	-15.6% (inactive)
CCCC1CC(C)(C(=O)Cn2[nH]c(=O)ccc2=O)OC1=O (stereo not drawn)	580	-22.2% (inactive)	-42.5% (inactive)	120	-76% (inactive)	104	-0.515 (inactive)	0.000145 (inactive)	0.00625 (inactive)	22.7% (inactive)	25.6% (inactive)
O=S(=O)(c1ccc2c(c1)nc1n2CCC1)N1CCOCC1	519	-1.9% (inactive)	-0.2% (inactive)	96.3	-18.9% (inactive)	107	-0.423 (inactive)	2.5e-05 (inactive)	0.00774 (inactive)	-4.44% (inactive)	13.8% (inactive)
CCC1c2ccc(C)n2CCN1C(=O)Nc1ccccc1OC (stereo not drawn)	551	-15.9% (inactive)	0.1% (inactive)	112	-63.1% (inactive)	116	-0.402 (inactive)	-6.4e-05 (inactive)	0.00541 (inactive)	3.56% (inactive)	3.42% (inactive)
CC(=O)Nc1ccc(S(=O)(=O)N2CCSC2c2ccccc2)cc1 (stereo not drawn)	241	-12.1% (inactive)	-8.7% (inactive)	106	-34.7% (inactive)	76.2	-0.552 (inactive)	-3.6e-05 (inactive)	0.00574 (inactive)	18.3% (inactive)	22% (inactive)
CCOC(=O)c1c(NCc2ccc3c(c2)OCO3)c2ccccc2[nH]c1=O	509	-9.9% (inactive)	16.6% (inactive)	94.1	-51.7% (inactive)	111	-0.252 (inactive)	-2.6e-05 (inactive)	0.00507 (inactive)	12.5% (inactive)	-13.3% (inactive)
CCCCN(Cc1cc2cc(OC)ccc2[nH]c1=O)C(=O)COc1ccccc1	348	4.3% (inactive)	-1.9% (inactive)	117	-53.3% (inactive)	125	-0.505 (inactive)	-5e-05 (inactive)	0.00376 (inactive)	7.27% (inactive)	13.1% (inactive)
O=C(Nc1ccc(CN2CCOCC2)cc1)c1cc2ccccc2oc1=O	426	3.6% (inactive)	-12.6% (inactive)	118	-218% (inactive)	146	-0.53 (inactive)	-7.9e-05 (inactive)	0.00463 (inactive)	0.662% (inactive)	29.5% (inactive)
Cc1cccc(C)c1NC(=O)CC(NCc1ccco1)C(=O)O (stereo not drawn)	623	-8.3% (inactive)	-5.4% (inactive)	71.3	26.5% (inactive)	105	-0.364 (inactive)	-6.5e-05 (inactive)	0.00596 (inactive)	10.4% (inactive)	23.1% (inactive)
COc1ccc(N2CCN(C(=O)CSc3ncnc4c3cnn4-c3ccccc3C)CC2)cc1	543	2.1% (inactive)	-6.1% (inactive)	120	-60.3% (inactive)	159	-0.506 (inactive)	-3.3e-06 (inactive)	0.0046 (inactive)	10.5% (inactive)	15.1% (inactive)
CC(OC1=CC(=O)CCC1)C(=O)c1ccccc1 (stereo not drawn)	370	10.4% (inactive)	36.6% (active)	64.2	24.1% (inactive)	72.3	-0.569 (inactive)	1.9e-05 (inactive)	0.00642 (inactive)	14.1% (inactive)	18.3% (inactive)
CCNS(=O)(=O)c1c(C)cc(N2CCCC2=O)cc1C	498	-8% (inactive)	4.4% (inactive)	88.1	27.7% (inactive)	89	-0.438 (inactive)	9.1e-05 (inactive)	0.00655 (inactive)	-1.95% (inactive)	0.215% (inactive)
CCOC(=O)c1cnc(-n2nc(C)cc2C)nc1NC(C)c1ccccc1 (stereo not drawn)	605	-9.5% (inactive)	8.7% (inactive)	94.4	13.2% (inactive)	93.5	-0.57 (inactive)	-9.1e-05 (inactive)	0.00529 (inactive)	8.07% (inactive)	0.674% (inactive)
COc1cc(OC)cc(-n2nnnc2SCC(=O)N2CCCC2)c1	740	-7.3% (inactive)	18.3% (inactive)	94.2	12% (inactive)	103	-0.622 (inactive)	1.7e-05 (inactive)	0.0053 (inactive)	15.1% (inactive)	23.1% (inactive)
O=C(Cc1c[nH]c2ccccc12)N1CCc2ccccc21	236	2.1% (inactive)	6.4% (inactive)	90	-28.8% (inactive)	93.8	-0.582 (inactive)	-1e-05 (inactive)	0.00443 (inactive)	-4.15% (inactive)	-44.5% (inactive)
Cc1noc(C)c1CSc1nnc(-c2ccncc2)n1-c1cccc(Cl)c1C	344	-2.1% (inactive)	-9% (inactive)	107	51.9% (inactive)	74.2	-0.482 (inactive)	5.5e-05 (inactive)	0.00492 (inactive)	10.2% (inactive)	34.9% (inactive)
Cc1ccc(-n2c(Cc3cccn3C)nnc2SCC(=O)NCc2ccc3c(c2)OCO3)cc1	567	-12.9% (inactive)	-10.3% (inactive)	103	-53.4% (inactive)	82.3	-0.419 (inactive)	2.3e-05 (inactive)	0.00714 (inactive)	18.7% (inactive)	26.7% (inactive)
O=C(c1ccc(S(=O)(=O)N2CCOCC2)cc1)N1CCc2ccccc2C1	401	-1% (inactive)	-27.5% (inactive)	103	-103% (inactive)	118	-0.469 (inactive)	-1.3e-05 (inactive)	0.00485 (inactive)	25.2% (inactive)	18.8% (inactive)
O=C(O)CCc1ccc(-c2cccs2)n1CCC(=O)O	828	-2.7% (inactive)	-3.1% (inactive)	95.6	-43% (inactive)	116	-0.55 (inactive)	-5.2e-05 (inactive)	0.00465 (inactive)	14.7% (inactive)	20.5% (inactive)
